Results on 1 substance are retold here after ChEMBL document CHEMBL2163301, “Substrates for efficient fluorometric screening employing the NAD-dependent sirtuin 5 lysine deacylase (KDAC) enzyme” (J Med Chem, 2012).

Broadly, the Km is the substrate concentration at which the rate is half of its maximum.

The subject of data set [1] is CC(=O)N[C@@H](CCCCNC(=O)CCC(=O)O)C(=O)Nc1ccc2c(C)cc(=O)oc2c1. Kind of data set: (§1) Activity of human SIRT5 assessed as desuccinylation of compound after 1 hr by Michaelis-Menten plot analysis. Put shortly:
(§2)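 Recombinant human SIRT5 with fluorogenic succinyllysine-AMC substrate and NAD in Tris-Cl buffer pH 8.0 containing BSA, with in situ AMC release by Lys-C or trypsin developer. Fluorescence (ex 360/em 460 nm) read every 30 s for at least 30 min at 25 °C to give initial rates over a substrate concentration series. Km and Vmax from Michaelis-Menten fit; kcat from AMC standard curve and supplier enzyme concentration.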

Data set [2] deals with CC(=O)N[C@@H](CC(C)C)C(=O)NCC(=O)N[C@@H](CCCCNC(=O)CCC(=O)O)C(=O)Nc1ccc2c(C)cc(=O)oc2c1. The description is as §1. An outline of the steps: as §2
In data set [3] the test system is CC(=O)N[C@@H](CCCCNC(=O)CCC(=O)O)C(=O)Nc1ccc2c(C)cc(=O)oc2c1. Kind of data set: (§3) Ratio of Kcat to Km for human SIRT5 assessed as desuccinylation of compound after 1 hr by Michaelis-Menten plot analysis. Put shortly: as §2
Data set [4] concerns CC(=O)N[C@@H](CC(C)C)C(=O)NCC(=O)N[C@@H](CCCCNC(=O)CCC(=O)O)C(=O)Nc1ccc2c(C)cc(=O)oc2c1. The data set is described as §3. An outline of the steps: as §2

NAD-dependent protein deacylase sirtuin-5, mitochondrial (Homo sapiens), Q9NXA8, sequence (Q9NXA8 whole entry): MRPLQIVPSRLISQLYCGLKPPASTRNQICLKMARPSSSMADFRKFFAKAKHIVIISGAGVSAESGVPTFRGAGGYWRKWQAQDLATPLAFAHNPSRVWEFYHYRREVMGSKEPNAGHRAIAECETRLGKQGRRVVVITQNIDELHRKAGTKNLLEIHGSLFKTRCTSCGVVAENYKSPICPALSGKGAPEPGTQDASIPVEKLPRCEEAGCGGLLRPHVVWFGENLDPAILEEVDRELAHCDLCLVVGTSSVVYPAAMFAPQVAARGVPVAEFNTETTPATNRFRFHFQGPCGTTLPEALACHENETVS

Turning to “NAD-dependent protein deacylase sirtuin-5, mitochondrial (Homo sapiens), Q9NXA8”, the Km worked out at 84 µM in data set [1] and 33 µM in data set [2]. In addition, the figures for the Vmax in data set [1] and in data set [2] were 5.6 ×10⁻⁴ µM/s and 1.9 nM/s, respectively. In addition, the kcat is 9 ×10⁻³ /s in data set [1] and 3 ×10⁻² /s in data set [2]. Moreover, the results for the kcat/Km in data set [3] and in data set [4] were 1.1 ×10² /s/M and 9.2 ×10² /s/M, respectively.
